Test [1] relates to P388. The test is described as follows: Concentration required to inhibit 50% of cell growth on murine P388 D1 cells. In kind it is functional, cell-based. The settings on record: Mus musculus.
Test [2] deals with leukaemia cell line. The test can be described thus: Mean graph mid point was measured on leukemicell lines. It is filed as functional, Homo sapiens. The method in brief: (§1)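 Human tumor panel of about 55 lines: leukemia, melanoma, non-small-cell lung, colon, CNS, ovarian, renal, prostate and breast. Compounds generally tested from 10^-4 to 10^-8 M, noting 50% growth inhibition for each line. Mean graph midpoints taken for all lines, leukemic lines and colon lines. Duplicate or triplicate runs were averaged.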

Test [3] deals with MOLT-4. The test can be described thus: Concentration required to inhibit 50% of cell growth on human Molt 4/C8 cells. In kind it is functional, cell-based. The method in brief:
(§2)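 Murine P388 D1 and L1210 leukemia cells and human Molt 4/C8 and CEM T-lymphocytes were tested. IC50 is the concentration inhibiting 50% of growth.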

A short description of test [4]: Selectivity index is the ratio of MG MID value for all cell lines to that of leukemic cells. In kind it is functional.
Test [5] relates to CCRF-CEM. The test is described as follows: Concentration required to inhibit 50% of cell growth on CEM lymphocytes. In kind it is functional, cell-based. The settings on record: Homo sapiens. An outline of the steps: as §2
Test [6] can be described thus: Selectivity index is the ratio of MG MID value for all cell lines to that of colon cancer cells. In kind it is functional.
For test [7], the system named is Tumor cell line. The test is described as follows: (§3) Mean graph mid point was measured on all cell lines. In kind it is functional, Homo sapiens. The method in brief:
as §1

The test system of test [8] is L1210. The test is described as follows: Concentration required to inhibit 50% of cell growth on murine L1210 cells. It is filed as functional, cell-based. The settings on record: Mus musculus. The method in brief:
as §2

In test [9] the test system is Panel colon (Carcinoma cell lines). The test can be described thus: Mean graph mid point was measured on colon cancer cell lines. In kind it is functional, Homo sapiens. The method in brief:
as §1

In test [10] the test system is Mus musculus. The test is described as follows: Ip score was calculated by implanting different tumor cell lines in hollow fibres in mice by the intraperitoneal route(Net cell kill was observed it indicates the cytotoxicity was occurred). It is filed as functional.
Test [11] relates to Colon carcinoma cell. The test is described as follows: Mean graph mid point was measured on colon cancer cells. In kind it is functional, Homo sapiens. An outline of the steps: as §1
The test system of test [12] is leukaemia cell line. The test is described as follows: Mean graph mid point was measured on leukemic cells. In kind it is functional, Homo sapiens. The method in brief:
as §1

Test [13] is filed under the species Mus musculus. The test is described as follows: Sc score was calculated by implanting different tumor cell lines in hollow fibres in mice by the occurred). In kind it is functional. The method in brief:
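Mice carried hollow fibers with 12 human tumor lines (colon, breast, NSCLC, melanoma, ovarian, CNS) implanted ip and sc. Compounds were given ip at two doses daily for 4 days. Fibers were collected 1 day after the last dose. Viable cell mass was measured by MTT formazan conversion, giving the sc score.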

Test [14] relates to Tumor cancer cell line. The description is as §3. It is filed as functional, Homo sapiens. An outline of the steps:
as §1

SMILES strings stand for the structures.

As usually defined, the IC50 is the point on the concentration scale where inhibition reaches its midpoint. Low readings indicate inhibition by little substance, high ones a need for much substance. As for `CN(C)CC1CCC/C(=C\c2ccc(OC(=O)/C=C/c3ccc(Cl)c(Cl)c3)cc2)C1=O.Cl` (stereo not given), the IC50 in [1] was determined as 4.18 µM; in [3] it was 4.57 µM; in test [5], 5.82 µM; in test [8] it was 3.31 µM. For the same compound, the results for the “MG MID” value in test [2], in test [7] and in test [9] were 0.83 µM, 3.57 µM and 2.38 µM, respectively. Moreover, the values for the SI in [4] and in test [6] were 4.3 and 1.5, respectively.
In the case of `CN(C)CC1CCC/C(=C\c2ccc(OC(=O)/C=C/c3ccccc3)cc2)C1=O.Cl` (stereo not given), in [10], the Ip score is recorded as 12. For the same compound, the half-inhibitory concentration (IC50) turned out to be 4.02 µM in test [1], 39.5 µM in test [3], 42.8 µM in test [5] and 32.8 µM in test [8]. In addition, the SI in test [4] is listed as 2.3; in test [6], 1.1. Moreover, the “MG MID” value in [11] stood at 2.21 µM; in [12] it was 1.06 µM; in [14], 2.41 µM. For the same compound, in test [13], the Subcut score is given as 14.

The values are drawn from ChEMBL document CHEMBL1133471, “Sequential cytotoxicity: a theory evaluated using novel 2-[4-(3-aryl-2-propenoyloxy)phenylmethylene]cyclohexanones and related compounds” (J Med Chem, 2000).
